System: HEK-293T
Assay: Multiplex assay against HEK293T
Type: toxicity, cell-based
Conditions: human
Outline: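 On a CQ1 microscope at 37°C and 5% CO2, live cells were imaged after compound addition. They had been stained at seeding with Hoechst33342, BioTracker Green Microtubule Cytoskeleton Dye, MitoTracker Red and Annexin V Alexa Fluor 680. CellPathfinder machine-learning gating assigned cells to Hoechst high-intensity objects or normal cells, normal cells to healthy, pyknosed or fragmented nuclei, and pyknosed cells to mitotic or apoptotic. Tubulin, mitochondrial-mass and membrane-permeability phenotypes are per cents of healthy-nucleus cells.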

[1] = 12 h, 1 µM, compound concentration 1 uM, replicate 1
[2] = 12 h, 1 µM, compound concentration 1 uM, replicate 2
[3] = 12 h, 10 µM, compound concentration 10 uM, replicate 1
[4] = 12 h, 10 µM, compound concentration 10 uM, replicate 2
[5] = 24 h, 1 µM, compound concentration 1 uM, replicate 1
[6] = 24 h, 1 µM, compound concentration 1 uM, replicate 2
[7] = 24 h, 10 µM, compound concentration 10 uM, replicate 1
[8] = 24 h, 10 µM, compound concentration 10 uM, replicate 2
[9] = 48 h, 1 µM, compound concentration 1 uM, replicate 1
[10] = 48 h, 1 µM, compound concentration 1 uM, replicate 2
[11] = 48 h, 10 µM, compound concentration 10 uM, replicate 1
[12] = 48 h, 10 µM, compound concentration 10 uM, replicate 2

CN(C)C(=O)Cn1cc(-c2ccc(-c3cncc4ccccc34)cc2)cn1
Population Apoptotic (%) [1]: 52%
Population Fragmented Nuclei (%) [1]: 5%
Population Healthy Nuclei (%) [1]: 81%
Population Hoechst High Intensity Objects (%) [1]: 7%
Population Membrane Permeable-Phenotype (%) [1]: 0%
Population Mitochondria Different-Phenotype (%) [1]: 50%
Population Mitotic Cells (%) [1]: 47%
Population Normal (%) [1]: 92%
Population Pyknosed Nuclei (%) [1]: 12%
Population Tubulin-Different-Phenotype (%) [1]: 35%
Total Cell Count [1]: 411
Population Apoptotic (%) [2]: 40%
Population Fragmented Nuclei (%) [2]: 4%
Population Healthy Nuclei (%) [2]: 80%
Population Hoechst High Intensity Objects (%) [2]: 2%
Population Mitochondria Different-Phenotype (%) [2]: 58%
Population Mitotic Cells (%) [2]: 59%
Population Normal (%) [2]: 97%
Population Pyknosed Nuclei (%) [2]: 14%
Population Tubulin-Different-Phenotype (%) [2]: 23%
Total Cell Count [2]: 337
Population Apoptotic (%) [3]: 48%
Population Fragmented Nuclei (%) [3]: 8%
Population Healthy Nuclei (%) [3]: 73%
Population Hoechst High Intensity Objects (%) [3]: 6%
Population Membrane Permeable-Phenotype (%) [3]: 0%
Population Mitochondria Different-Phenotype (%) [3]: 65%
Population Mitotic Cells (%) [3]: 51%
Population Normal (%) [3]: 93%
Population Pyknosed Nuclei (%) [3]: 17%
Population Tubulin-Different-Phenotype (%) [3]: 47%
Total Cell Count [3]: 264
Population Apoptotic (%) [4]: 69%
Population Healthy Nuclei (%) [4]: 76%
Population Hoechst High Intensity Objects (%) [4]: 19%
Population Mitochondria Different-Phenotype (%) [4]: 69%
Population Mitotic Cells (%) [4]: 30%
Population Normal (%) [4]: 80%
Population Pyknosed Nuclei (%) [4]: 15%
Population Tubulin-Different-Phenotype (%) [4]: 43%
Total Cell Count [4]: 321
Population Apoptotic (%) [5]: 47%
Population Fragmented Nuclei (%) [5]: 10%
Population Healthy Nuclei (%) [5]: 79%
Population Hoechst High Intensity Objects (%) [5]: 6%
Population Membrane Permeable-Phenotype (%) [5]: 0%
Population Mitochondria Different-Phenotype (%) [5]: 38%
Population Mitotic Cells (%) [5]: 52%
Population Normal (%) [5]: 93%
Population Pyknosed Nuclei (%) [5]: 10%
Population Tubulin-Different-Phenotype (%) [5]: 24%
Total Cell Count [5]: 498
Population Apoptotic (%) [6]: 40%
Population Fragmented Nuclei (%) [6]: 6%
Population Healthy Nuclei (%) [6]: 82%
Population Hoechst High Intensity Objects (%) [6]: 7%
Population Mitochondria Different-Phenotype (%) [6]: 45%
Population Mitotic Cells (%) [6]: 60%
Population Normal (%) [6]: 92%
Population Tubulin-Different-Phenotype (%) [6]: 23%
Total Cell Count [6]: 355
Population Apoptotic (%) [7]: 48%
Population Fragmented Nuclei (%) [7]: 9%
Population Healthy Nuclei (%) [7]: 75%
Population Hoechst High Intensity Objects (%) [7]: 6%
Population Membrane Permeable-Phenotype (%) [7]: 0%
Population Mitochondria Different-Phenotype (%) [7]: 65%
Population Mitotic Cells (%) [7]: 51%
Population Normal (%) [7]: 93%
Population Pyknosed Nuclei (%) [7]: 14%
Population Tubulin-Different-Phenotype (%) [7]: 44%
Total Cell Count [7]: 283
Population Apoptotic (%) [8]: 45%
Population Fragmented Nuclei (%) [8]: 10%
Population Hoechst High Intensity Objects (%) [8]: 14%
Population Mitochondria Different-Phenotype (%) [8]: 53%
Population Mitotic Cells (%) [8]: 54%
Population Normal (%) [8]: 85%
Population Pyknosed Nuclei (%) [8]: 13%
Population Tubulin-Different-Phenotype (%) [8]: 30%
Total Cell Count [8]: 362
Population Apoptotic (%) [9]: 35%
Population Fragmented Nuclei (%) [9]: 19%
Population Healthy Nuclei (%) [9]: 74%
Population Hoechst High Intensity Objects (%) [9]: 8%
Population Membrane Permeable-Phenotype (%) [9]: 1%
Population Mitochondria Different-Phenotype (%) [9]: 40%
Population Mitotic Cells (%) [9]: 64%
Population Normal (%) [9]: 91%
Population Pyknosed Nuclei (%) [9]: 6%
Population Tubulin-Different-Phenotype (%) [9]: 25%
Total Cell Count [9]: 554
Population Apoptotic (%) [10]: 60%
Population Fragmented Nuclei (%) [10]: 11%
Population Healthy Nuclei (%) [10]: 82%
Population Hoechst High Intensity Objects (%) [10]: 5%
Population Membrane Permeable-Phenotype (%) [10]: 0%
Population Mitochondria Different-Phenotype (%) [10]: 32%
Population Mitotic Cells (%) [10]: 39%
Population Normal (%) [10]: 94%
Population Pyknosed Nuclei (%) [10]: 5%
Population Tubulin-Different-Phenotype (%) [10]: 17%
Total Cell Count [10]: 430
Population Apoptotic (%) [11]: 66%
Population Fragmented Nuclei (%) [11]: 23%
Population Healthy Nuclei (%) [11]: 63%
Population Hoechst High Intensity Objects (%) [11]: 11%
Population Membrane Permeable-Phenotype (%) [11]: 0%
Population Mitochondria Different-Phenotype (%) [11]: 56%
Population Mitotic Cells (%) [11]: 33%
Population Normal (%) [11]: 88%
Population Pyknosed Nuclei (%) [11]: 12%
Population Tubulin-Different-Phenotype (%) [11]: 30%
Total Cell Count [11]: 379
Population Apoptotic (%) [12]: 59%
Population Healthy Nuclei (%) [12]: 70%
Population Hoechst High Intensity Objects (%) [12]: 8%
Population Mitochondria Different-Phenotype (%) [12]: 43%
Population Mitotic Cells (%) [12]: 40%
Population Normal (%) [12]: 91%
Population Pyknosed Nuclei (%) [12]: 6%
Population Tubulin-Different-Phenotype (%) [12]: 23%
Total Cell Count [12]: 429

From ChEMBL document CHEMBL5058577, “EUbOPEN Chemogenomics Library 2 (Multiplex)” (2022)
